Tested on: Fibroblast
Assay: Multiplex assay against human fibroblast
Format: toxicity, cell-based
Outline: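 With compound added, live cells were imaged on a CQ1 microscope at 37°C and 5% CO2; staining with Hoechst33342, BioTracker Green Microtubule Cytoskeleton Dye, MitoTracker Red and Annexin V Alexa Fluor 680 had been done at seeding. The CellPathfinder machine-learning gating scheme split cells into Hoechst high-intensity objects or normal cells, normal cells into healthy, pyknosed or fragmented nuclei, and pyknosed cells into mitotic or apoptotic. The tubulin, mitochondrial-mass and membrane-permeability phenotypes are per cents of healthy-nucleus cells.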

[1] = 12 h, 1 µM, compound concentration 1 uM, replicate 1
[2] = 12 h, 1 µM, compound concentration 1 uM, replicate 2
[3] = 12 h, 10 µM, compound concentration 10 uM, replicate 1
[4] = 12 h, 10 µM, compound concentration 10 uM, replicate 2
[5] = 24 h, 1 µM, compound concentration 1 uM, replicate 1
[6] = 24 h, 1 µM, compound concentration 1 uM, replicate 2
[7] = 24 h, 10 µM, compound concentration 10 uM, replicate 1
[8] = 24 h, 10 µM, compound concentration 10 uM, replicate 2
[9] = 48 h, 1 µM, compound concentration 1 uM, replicate 1
[10] = 48 h, 1 µM, compound concentration 1 uM, replicate 2
[11] = 48 h, 10 µM, compound concentration 10 uM, replicate 1
[12] = 48 h, 10 µM, compound concentration 10 uM, replicate 2

COc1ccccc1N1CCN(C[C@@H](C(=O)NC(C)(C)C)c2ccccc2)CC1.Cl.Cl
Population Apoptotic (%) [1]: 43%
Population Fragmented Nuclei (%) [1]: 12%
Population Healthy Nuclei (%) [1]: 70%
Population Hoechst High Intensity Objects (%) [1]: 2%
Population Membrane Permeable-Phenotype (%) [1]: 0%
Population Mitochondria Different-Phenotype (%) [1]: 8%
Population Mitotic Cells (%) [1]: 56%
Population Normal (%) [1]: 97%
Population Pyknosed Nuclei (%) [1]: 16%
Population Tubulin-Different-Phenotype (%) [1]: 37%
Total Cell Count [1]: 141
Population Apoptotic (%) [2]: 40%
Population Fragmented Nuclei (%) [2]: 25%
Population Healthy Nuclei (%) [2]: 43%
Population Hoechst High Intensity Objects (%) [2]: 5%
Population Mitochondria Different-Phenotype (%) [2]: 4%
Population Mitotic Cells (%) [2]: 60%
Population Normal (%) [2]: 94%
Population Pyknosed Nuclei (%) [2]: 30%
Population Tubulin-Different-Phenotype (%) [2]: 43%
Total Cell Count [2]: 155
Population Apoptotic (%) [3]: 50%
Population Fragmented Nuclei (%) [3]: 20%
Population Healthy Nuclei (%) [3]: 59%
Population Hoechst High Intensity Objects (%) [3]: 5%
Population Membrane Permeable-Phenotype (%) [3]: 1%
Population Mitochondria Different-Phenotype (%) [3]: 20%
Population Mitotic Cells (%) [3]: 50%
Population Normal (%) [3]: 94%
Population Pyknosed Nuclei (%) [3]: 20%
Population Tubulin-Different-Phenotype (%) [3]: 66%
Total Cell Count [3]: 134
Population Apoptotic (%) [4]: 48%
Population Fragmented Nuclei (%) [4]: 32%
Population Healthy Nuclei (%) [4]: 42%
Population Membrane Permeable-Phenotype (%) [4]: 6%
Population Mitochondria Different-Phenotype (%) [4]: 12%
Population Mitotic Cells (%) [4]: 51%
Population Pyknosed Nuclei (%) [4]: 24%
Population Tubulin-Different-Phenotype (%) [4]: 70%
Total Cell Count [4]: 116
Population Apoptotic (%) [5]: 50%
Population Fragmented Nuclei (%) [5]: 12%
Population Healthy Nuclei (%) [5]: 73%
Population Hoechst High Intensity Objects (%) [5]: 2%
Population Membrane Permeable-Phenotype (%) [5]: 0%
Population Mitochondria Different-Phenotype (%) [5]: 15%
Population Mitotic Cells (%) [5]: 50%
Population Normal (%) [5]: 97%
Population Pyknosed Nuclei (%) [5]: 14%
Population Tubulin-Different-Phenotype (%) [5]: 32%
Total Cell Count [5]: 143
Population Fragmented Nuclei (%) [6]: 24%
Population Healthy Nuclei (%) [6]: 55%
Population Hoechst High Intensity Objects (%) [6]: 3%
Population Membrane Permeable-Phenotype (%) [6]: 8%
Population Mitochondria Different-Phenotype (%) [6]: 3%
Population Normal (%) [6]: 96%
Population Pyknosed Nuclei (%) [6]: 19%
Population Tubulin-Different-Phenotype (%) [6]: 50%
Total Cell Count [6]: 151
Population Apoptotic (%) [7]: 83%
Population Fragmented Nuclei (%) [7]: 19%
Population Healthy Nuclei (%) [7]: 65%
Population Hoechst High Intensity Objects (%) [7]: 8%
Population Membrane Permeable-Phenotype (%) [7]: 0%
Population Mitochondria Different-Phenotype (%) [7]: 37%
Population Mitotic Cells (%) [7]: 16%
Population Normal (%) [7]: 91%
Population Pyknosed Nuclei (%) [7]: 14%
Population Tubulin-Different-Phenotype (%) [7]: 63%
Total Cell Count [7]: 132
Population Apoptotic (%) [8]: 40%
Population Fragmented Nuclei (%) [8]: 39%
Population Healthy Nuclei (%) [8]: 41%
Population Hoechst High Intensity Objects (%) [8]: 3%
Population Membrane Permeable-Phenotype (%) [8]: 8%
Population Mitochondria Different-Phenotype (%) [8]: 8%
Population Mitotic Cells (%) [8]: 59%
Population Normal (%) [8]: 96%
Population Pyknosed Nuclei (%) [8]: 19%
Population Tubulin-Different-Phenotype (%) [8]: 76%
Total Cell Count [8]: 116
Population Apoptotic (%) [9]: 84%
Population Fragmented Nuclei (%) [9]: 18%
Population Healthy Nuclei (%) [9]: 71%
Population Hoechst High Intensity Objects (%) [9]: 5%
Population Membrane Permeable-Phenotype (%) [9]: 1%
Population Mitochondria Different-Phenotype (%) [9]: 12%
Population Mitotic Cells (%) [9]: 15%
Population Normal (%) [9]: 94%
Population Pyknosed Nuclei (%) [9]: 10%
Population Tubulin-Different-Phenotype (%) [9]: 34%
Total Cell Count [9]: 138
Population Apoptotic (%) [10]: 60%
Population Fragmented Nuclei (%) [10]: 31%
Population Healthy Nuclei (%) [10]: 52%
Population Membrane Permeable-Phenotype (%) [10]: 5%
Population Mitochondria Different-Phenotype (%) [10]: 5%
Population Mitotic Cells (%) [10]: 40%
Population Pyknosed Nuclei (%) [10]: 15%
Population Tubulin-Different-Phenotype (%) [10]: 56%
Total Cell Count [10]: 171
Population Apoptotic (%) [11]: 84%
Population Fragmented Nuclei (%) [11]: 18%
Population Healthy Nuclei (%) [11]: 63%
Population Hoechst High Intensity Objects (%) [11]: 14%
Population Membrane Permeable-Phenotype (%) [11]: 0%
Population Mitochondria Different-Phenotype (%) [11]: 34%
Population Mitotic Cells (%) [11]: 15%
Population Normal (%) [11]: 85%
Population Pyknosed Nuclei (%) [11]: 18%
Population Tubulin-Different-Phenotype (%) [11]: 65%
Total Cell Count [11]: 122
Population Apoptotic (%) [12]: 44%
Population Fragmented Nuclei (%) [12]: 50%
Population Healthy Nuclei (%) [12]: 41%
Population Hoechst High Intensity Objects (%) [12]: 3%
Population Membrane Permeable-Phenotype (%) [12]: 8%
Population Mitochondria Different-Phenotype (%) [12]: 8%
Population Mitotic Cells (%) [12]: 55%
Population Normal (%) [12]: 96%
Population Pyknosed Nuclei (%) [12]: 7%
Population Tubulin-Different-Phenotype (%) [12]: 67%

— ChEMBL document CHEMBL5058577, “EUbOPEN Chemogenomics Library 2 (Multiplex)” (2022)
